# Published values collected from several papers.
# Target: Serine/threonine-protein kinase DCLK3 (DCLK3, Homo sapiens, UniProt Q9C098)
# Sequence (Q9C098 1-648, as in one of the studies): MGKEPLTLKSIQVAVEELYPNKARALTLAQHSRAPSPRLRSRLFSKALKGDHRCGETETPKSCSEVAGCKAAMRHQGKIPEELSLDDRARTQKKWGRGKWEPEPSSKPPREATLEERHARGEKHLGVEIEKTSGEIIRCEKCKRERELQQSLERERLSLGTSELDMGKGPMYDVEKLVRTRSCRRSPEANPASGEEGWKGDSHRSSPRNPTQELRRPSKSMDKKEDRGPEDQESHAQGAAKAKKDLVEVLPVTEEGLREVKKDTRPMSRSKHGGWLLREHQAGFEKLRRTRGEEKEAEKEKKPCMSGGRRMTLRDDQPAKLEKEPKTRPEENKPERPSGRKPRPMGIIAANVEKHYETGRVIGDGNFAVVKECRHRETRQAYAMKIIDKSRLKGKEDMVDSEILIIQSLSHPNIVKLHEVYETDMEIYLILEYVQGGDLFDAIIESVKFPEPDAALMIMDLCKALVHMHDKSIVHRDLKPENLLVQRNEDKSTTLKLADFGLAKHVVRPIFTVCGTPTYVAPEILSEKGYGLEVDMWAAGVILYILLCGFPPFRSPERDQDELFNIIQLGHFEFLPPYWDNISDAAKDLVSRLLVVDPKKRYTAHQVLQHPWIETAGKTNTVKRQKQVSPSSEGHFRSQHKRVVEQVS
Structure (SMILES),assay,conditions,quantity,result
Cc1ccc(NC(=O)c2ccc(C)c(C(F)(F)F)c2)cc1C#Cc1nn(C2CCC(O)CC2)c2ncnc(N)c12 (stereo not drawn),cell-free assay,10 µM,remaining signal,101%
CN1CC(Oc2cnc(C#N)cc2-c2ccn3nc(NC(=O)C4CC4)cc3c2)C1,"enzyme activity, inhibitor",1 µM,inhibition,-4%
COc1cc(Cl)c(C(=O)N[C@@H](CN[C@H]2CC[C@@H](N)CC2)Cc2ccc(C#N)cc2)cc1-c1ccc(CN[C@H](C)c2ccc(C)cc2)o1,"enzyme activity, inhibitor",1 µM,remaining activity,89%
Cc1cc(NC(=O)c2cccc3cc(-c4cccc5[nH]nc(N)c45)ccc23)ccc1F,"enzyme activity, inhibitor",0.1 µM,activity vs control,110%
Cc1cnc(NC2CCOCC2)nc1-n1cnc(C(=O)NC(CN)c2cc(F)cc(Cl)c2)c1 (stereo not drawn),"enzyme activity, inhibitor, radiometric",1 µM,remaining activity,56%
COc1ccc2c(O[C@@H]3C[C@H]4C(=O)N[C@]5(C(=O)O)CC5/C=C\CCCCC[C@H](NC(=O)OC5CCCC5)C(=O)N4C3)cc(-c3csc(NC(=O)C(C)C)n3)nc2c1C (stereo partly drawn),"cell-free assay, competition with immobilised ligand",1 µM,remaining binding,96%
Nc1ncnc2occ(-c3ccc(NC(=O)Nc4cc(C(F)(F)F)ccc4F)cc3)c12,"cell-free assay, inhibitor",20 µM,remaining signal,24%
Cc1ccc(C(=O)Nc2ccc(CN3CCN(C)CC3)c(C(F)(F)F)c2)cc1C#Cc1cnc2cccnn12,"enzyme activity, inhibitor",23.5 nM,remaining activity,100%
COc1cc(-c2cn(C3CCc4ccccc4N(CC(F)(F)F)C3=O)nn2)ccc1-n1ccc(C)n1 (stereo not drawn),"cell-free assay, competition with immobilised ligand",1 µM,remaining binding,100%
